# Calls of active or inactive are those of the source. No cut-off for these calls is given here.
# Biological target: T1, Peroxisome proliferator-activated receptor delta (Mus musculus) (UniProt P35396)
# T1 sequence (whole entry): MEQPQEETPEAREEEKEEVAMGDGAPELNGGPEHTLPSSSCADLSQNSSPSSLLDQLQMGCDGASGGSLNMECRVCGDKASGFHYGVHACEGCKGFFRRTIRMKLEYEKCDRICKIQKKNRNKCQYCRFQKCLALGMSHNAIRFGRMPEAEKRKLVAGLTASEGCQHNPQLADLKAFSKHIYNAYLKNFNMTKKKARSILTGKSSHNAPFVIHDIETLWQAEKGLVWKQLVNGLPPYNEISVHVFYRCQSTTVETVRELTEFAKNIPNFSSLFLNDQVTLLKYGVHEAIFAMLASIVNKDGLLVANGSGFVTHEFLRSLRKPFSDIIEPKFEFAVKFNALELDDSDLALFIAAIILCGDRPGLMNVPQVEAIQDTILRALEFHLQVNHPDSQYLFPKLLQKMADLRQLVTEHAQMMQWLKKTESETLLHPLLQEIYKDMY
# Assay: Displacement of fluormone Pan-PPAR Green from mouse recombinant GST-tagged PPARbeta/delta LBD at 1 uM after 60 mins by TR-FRET assay
# Outline: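 Competitive binding by LanthaScreen TR-FRET: recombinant GST-PPARβ/δ LBD, detected through a terbium-labelled anti-GST antibody, was incubated with Fluormone Pan-PPAR Green. Compound was tested at 1 μM. Read-out is the 520 nm/495 nm emission ratio after terbium excitation, as averages of triplicates ± SD.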
row,Compound,Activity
1,N#C/C(=C\c1ccc(N2CCCCC2)cc1)c1ccccc1,Active
2,N#C/C(=C\c1ccc(N2CCOCC2)cc1)c1ccccc1,Active
3,CN(C)c1ccc(/C=C(\C#N)c2ccccc2[N+](=O)[O-])cc1,Active
4,N#C/C(=C\c1ccc(N2CCCC2)cc1)c1ccccc1,Active
5,CC1CCN(c2ccc(/C=C(\C#N)c3ccccc3)cc2)CC1,Active
6,N#C/C(=C\c1ccc(NC2CCCCC2)cc1)c1ccccc1,Active
7,N#C/C(=C\c1cccc(Br)c1)c1ccccc1,Active
8,N#C/C(=C\c1ccc(Nc2ccccc2)cc1)c1ccccc1,Active
9,CN(C)c1ccc(/C=C/c2ccccc2)cc1,inactive
10,N#C/C(=C\c1ccccc1)c1ccccc1,Active
11,CN1CCN(c2ccc(/C=C(\C#N)c3ccccc3)cc2)CC1,Active
12,COc1ccc(/C(C#N)=C/c2ccc(N(C)C)cc2)cc1,Active
13,N#C/C(=C\c1ccc(N2CCCCCC2)cc1)c1ccccc1,Active
14,N#C/C(=C\c1ccccc1Br)c1ccccc1,Active
15,CN(C)c1ccc(CC(C#N)c2ccccc2)cc1 (racemic),inactive
16,CN(C)c1ccc(/C=C(\C#N)c2ccc([N+](=O)[O-])cc2)cc1,Active
17,N#C/C(=C\c1ccc(C(F)(F)F)cc1)c1ccccc1,Active
18,CN(C)c1ccc(/C=C(\C#N)c2ccccc2C(F)(F)F)cc1,Active
19,N#C/C(=C\c1ccc(N2CCNCC2)cc1)c1ccccc1,Active

# Second part, the compound after the results:
row,Activity,Compound
1,Active,N#C/C(=C\c1ccc(Br)cc1)c1ccccc1
2,Active,CN(C)c1ccc(/C=C(\C#N)c2ccccc2Br)cc1
3,Active,CN(C)c1ccc(/C=C(\C#N)c2ccc(F)cc2)cc1
4,Active,COc1ccccc1/C(C#N)=C/c1ccc(N(C)C)cc1
5,Active,N#C/C(=C\c1ccc(Cl)cc1)c1ccccc1
6,inactive,CN(C)c1ccc(C(C#N)=Cc2ccccc2)cc1
7,Active,CN(C)c1ccc(/C=C(\C#N)c2ccc(Cl)cc2)cc1
8,Active,COc1ccc(/C=C(\C#N)c2ccccc2)cc1
9,Active,N#C/C(=C\c1ccc(N)cc1)c1ccccc1
10,inactive,CN(C)c1ccc(/C=C/C=C(\C#N)c2ccccc2)cc1
11,Active,CN(C)c1ccc(/C=C(\C#N)c2ccccc2I)cc1
12,Active,CN(C)c1ccc(/C=C(\C#N)c2cccc(Cl)c2)cc1
13,Active,CN(C)c1ccc(/C=C(\C#N)c2ccccc2F)cc1
14,Active,CN(C)c1ccc(/C=C(\C#N)c2ccccc2C#N)cc1
15,Active,CN(C)Cc1ccc(/C=C(\C#N)c2ccccc2)cc1

# Biological target: T1, Peroxisome proliferator-activated receptor delta (Mus musculus)
# Assay: Antagonist activity at PPARbeta/delta in mouse NIH3T3 cells coexpressing LexA assessed as decrease in L165,041-induced transcriptional activation at 1 uM after 48 hrs by luciferase reporter gene assay relative to control
# Assay type: functional, cell-based
# Outline: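 NIH3T3 cells were transfected with LexA-PPARα, -PPARβ/δ or -PPARγ fusion plasmids plus the 7L-TATAi luciferase reporter. From 4 h post-transfection, cells received inhibitory ligand (1 μM) for 48 h. Agonists followed: GW7647 300 nM (PPARα), L165,041 1 μM (PPARβ/δ) or GW1929 300 nM (PPARγ), or agonist solvent. Induction is luciferase activity with agonist relative to solvent; triplicates with t test.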
row,Activity,Compound
1,Active,N#C/C(=C\c1ccc(N2CCCCC2)cc1)c1ccccc1

# Biological target: T2, Peroxisome proliferator-activated receptor delta (Mus musculus, UniProt P35396)
# T2 sequence (P35396 whole entry): T1 sequence (whole entry)
# Assay: Inverse agonist activity at PPARbeta/delta in mouse C2C12 cells assessed as inhibition of Angptl4 expression after 24 hrs by RT-qPCR analysis
# Assay type: functional, cell-based
row,IC50 [nM],Compound
1,> 500,CN(C)c1ccc(/C=C(\C#N)c2ccccc2)cc1

# Source: ChEMBL document CHEMBL2029317, “(Z)-2-(2-bromophenyl)-3-{[4-(1-methyl-piperazine)amino]phenyl}acrylonitrile (DG172): an orally bioavailable PPARβ/δ-selective ligand with inverse agonistic properties” (J Med Chem, 2012)
